Source: ChEMBL document CHEMBL2176927 (J Med Chem, 2012)

Columns and labels:
[1] = Volume of distribution at steady state in mouse at 1 mg/kg, iv; format: ADME, organism-based; design: dose 1 mg/kg, route intravenous; settings: in vivo, read-out: Vdss
[2] = Oral bioavailability in mouse at 5 mg/kg; format: ADME, organism-based; settings: in vivo
[3] = test system: PC-3; experiment: Cytotoxicity against human pTEN deficient PC3 after 3 days; format: functional, cell-based; settings: PC-3, 72 h
[4] = molecular target: Cytochrome P450 2C19 (Homo sapiens, UniProt P33261); experiment: Inhibition of CYP2C19-mediated mephenytoin metabolism; format: ADME; settings: recombinant enzyme
[5] = molecular target: Cytochrome P450 2D6 (Homo sapiens, UniProt P10635); experiment: Inhibition of CYP2D6-mediated dextromethorphan metabolism; format: ADME; settings: recombinant enzyme
[6] = molecular target: Cytochrome P450 2C9 (Homo sapiens, UniProt P11712); experiment: Inhibition of CYP2C9-mediated warfarin metabolism; format: ADME; settings: recombinant enzyme
[7] = Half life in mouse at 1 mg/kg, iv; format: ADME, organism-based; design: dose 1 mg/kg, route intravenous; settings: in vivo
[8] = AUC in mouse at 5 mg/kg, po; format: ADME, organism-based; design: dose 5 mg/kg, route oral; settings: plasma
[9] = molecular target: Cytochrome P450 3A4 (Homo sapiens, UniProt P08684); experiment: Inhibition of CYP3A4-mediated midazolam and testosterone metabolism; format: ADME; settings: recombinant enzyme
[10] = molecular target: T1, Cytochrome P450 1A2 (Homo sapiens, UniProt P05177); experiment: Inhibition of CYP1A2-mediated phenacetin metabolism; format: ADME; settings: recombinant enzyme
T1 sequence (P05177 whole entry): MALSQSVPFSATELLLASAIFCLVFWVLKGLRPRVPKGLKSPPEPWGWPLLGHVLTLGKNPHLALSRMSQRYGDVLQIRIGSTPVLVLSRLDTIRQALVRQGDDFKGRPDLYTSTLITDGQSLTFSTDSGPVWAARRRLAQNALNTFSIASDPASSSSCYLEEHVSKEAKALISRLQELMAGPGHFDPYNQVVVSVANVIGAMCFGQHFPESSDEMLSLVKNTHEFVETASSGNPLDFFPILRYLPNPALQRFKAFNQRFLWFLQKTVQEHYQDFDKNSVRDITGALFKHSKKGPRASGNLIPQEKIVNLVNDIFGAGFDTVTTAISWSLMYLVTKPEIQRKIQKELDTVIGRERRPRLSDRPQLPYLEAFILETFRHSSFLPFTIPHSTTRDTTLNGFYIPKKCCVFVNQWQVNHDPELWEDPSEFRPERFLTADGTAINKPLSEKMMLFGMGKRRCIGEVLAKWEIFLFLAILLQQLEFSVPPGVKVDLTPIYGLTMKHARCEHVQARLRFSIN

[11] = Clearance in mouse liver microsomes; format: ADME, Microsome
Outline: (§1)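 Hepatic clearance (Clhep) predicted from incubation with human, rat or mouse liver microsomes.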

[12] = Clearance in mouse at 1 mg/kg, iv; format: ADME, organism-based; design: dose 1 mg/kg, route intravenous; settings: in vivo
[13] = Cytotoxicity against human MCF7/neo expressing HER2 after 3 days; format: functional
[14] = Clearance in human liver microsomes; format: ADME, Microsome; outline: as §1
[15] = Clearance in rat liver microsomes; format: ADME, Microsome; outline: as §1
[16] = Inhibition of mTORC2 in human pTEN deficient NCI-PC3 cells assessed as reduction of Akt phosphorylation at Ser473; format: cell-based
[17] = Plasma protein binding in rat; format: ADME, cell-free; settings: read-out: PPB (converted)
[18] = Plasma protein binding in human; format: ADME, cell-free; settings: read-out: PPB (converted)
[19] = Plasma protein binding in mouse; format: ADME, cell-free; settings: read-out: PPB (converted)
[20] = Selectivity ratio of Ki for PI3Kalpha to Ki for mTOR

Sequence of Cytochrome P450 2C9 (P11712 whole entry): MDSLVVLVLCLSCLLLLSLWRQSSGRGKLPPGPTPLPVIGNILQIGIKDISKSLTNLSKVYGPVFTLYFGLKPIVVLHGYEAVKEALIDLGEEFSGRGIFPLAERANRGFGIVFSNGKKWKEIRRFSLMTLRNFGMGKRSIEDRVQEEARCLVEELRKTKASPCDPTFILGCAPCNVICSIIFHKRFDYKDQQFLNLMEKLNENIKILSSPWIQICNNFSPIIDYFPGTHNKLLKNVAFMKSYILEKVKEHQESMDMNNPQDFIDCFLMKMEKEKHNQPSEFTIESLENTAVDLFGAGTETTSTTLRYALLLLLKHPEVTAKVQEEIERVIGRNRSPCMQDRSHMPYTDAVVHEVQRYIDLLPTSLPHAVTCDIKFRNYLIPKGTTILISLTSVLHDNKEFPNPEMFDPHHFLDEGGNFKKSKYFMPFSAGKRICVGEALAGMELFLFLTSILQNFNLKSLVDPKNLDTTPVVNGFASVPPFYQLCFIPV
Sequence of Cytochrome P450 3A4 (P08684 whole entry): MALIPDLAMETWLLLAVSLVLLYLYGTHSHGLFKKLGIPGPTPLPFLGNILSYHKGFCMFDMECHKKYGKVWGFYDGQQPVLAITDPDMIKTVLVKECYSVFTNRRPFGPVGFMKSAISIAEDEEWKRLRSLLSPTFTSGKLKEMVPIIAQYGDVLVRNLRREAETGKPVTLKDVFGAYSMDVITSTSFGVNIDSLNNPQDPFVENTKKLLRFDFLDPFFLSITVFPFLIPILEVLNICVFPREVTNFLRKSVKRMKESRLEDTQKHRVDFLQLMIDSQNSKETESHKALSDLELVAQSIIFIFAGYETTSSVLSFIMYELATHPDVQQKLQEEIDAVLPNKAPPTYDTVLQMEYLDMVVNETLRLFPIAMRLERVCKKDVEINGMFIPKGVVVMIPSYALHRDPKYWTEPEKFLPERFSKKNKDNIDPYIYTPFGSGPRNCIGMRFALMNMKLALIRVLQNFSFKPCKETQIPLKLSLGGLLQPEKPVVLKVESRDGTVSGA
Sequence of Cytochrome P450 2C19 (P33261 whole entry): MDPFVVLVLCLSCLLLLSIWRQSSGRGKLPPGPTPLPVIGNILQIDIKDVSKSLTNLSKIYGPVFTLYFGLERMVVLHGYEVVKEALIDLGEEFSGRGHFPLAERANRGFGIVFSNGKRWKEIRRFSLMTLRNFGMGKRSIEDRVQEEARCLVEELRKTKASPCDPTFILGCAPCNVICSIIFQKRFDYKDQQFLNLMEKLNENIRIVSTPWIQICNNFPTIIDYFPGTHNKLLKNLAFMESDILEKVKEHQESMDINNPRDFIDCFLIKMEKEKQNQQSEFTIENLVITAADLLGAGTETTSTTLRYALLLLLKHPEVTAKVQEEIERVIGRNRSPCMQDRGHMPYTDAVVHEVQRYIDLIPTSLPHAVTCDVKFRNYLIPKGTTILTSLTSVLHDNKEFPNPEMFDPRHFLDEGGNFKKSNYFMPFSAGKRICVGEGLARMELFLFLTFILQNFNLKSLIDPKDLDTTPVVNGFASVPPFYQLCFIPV
Sequence of Cytochrome P450 2D6 (P10635 whole entry): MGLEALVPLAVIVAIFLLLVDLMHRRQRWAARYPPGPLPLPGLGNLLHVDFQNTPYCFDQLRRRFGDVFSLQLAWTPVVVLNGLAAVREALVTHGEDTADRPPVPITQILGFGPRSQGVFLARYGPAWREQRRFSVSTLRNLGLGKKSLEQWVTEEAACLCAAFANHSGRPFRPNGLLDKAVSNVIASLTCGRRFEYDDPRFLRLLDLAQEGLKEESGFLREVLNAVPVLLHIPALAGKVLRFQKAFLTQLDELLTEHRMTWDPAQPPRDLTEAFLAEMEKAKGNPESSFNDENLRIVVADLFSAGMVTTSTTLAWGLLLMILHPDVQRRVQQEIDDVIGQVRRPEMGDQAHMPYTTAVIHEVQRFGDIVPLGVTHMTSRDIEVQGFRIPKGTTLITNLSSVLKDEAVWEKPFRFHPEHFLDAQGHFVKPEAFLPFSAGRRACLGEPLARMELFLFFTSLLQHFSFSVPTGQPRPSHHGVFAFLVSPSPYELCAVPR

Compound	Vd [1]	bioavailability [2]	inhibition (INH) [4]	inhibition (INH) [5]	inhibition (INH) [6]	half-life [7]	AUC [8]	inhibition (INH) [9]	inhibition (INH) [10]	CLhep predicted [11]	clearance [12]	CLhep predicted [14]	CLhep predicted [15]	IC50 [16]	fraction unbound [17]	fraction unbound [18]	fraction unbound [19]	Ratio Ki [20]	IC50 [3]	IC50 [13]
CCNC(=O)Nc1ccc(-c2nc3c(c(N4CCOC[C@@H]4C)n2)CCN(c2cccnn2)C3)cc1	1.7 L/kg	21.8%	Not Active	Not Active	Not Active	45 min	0.87 µM·h	Not Active	Not Active	34 mL/min/kg	44 mL/min/kg	7.3 mL/min/kg	19 mL/min/kg	13 nM	–	–	–	–	140 nM	290 nM
CCNC(=O)Nc1ccc(-c2nc3c(c(N4CCOC[C@@H]4C)n2)CCN(c2nnc(C)o2)C3)cc1	–	–	Not Active	Not Active	Not Active	–	–	Not Active	Not Active	–	–	–	–	22 nM	–	–	–	–	310 nM	130 nM
CCNC(=O)Nc1ccc(-c2nc3c(c(N4CCOCC4)n2)CCN(C(=O)OC(C)(C)C)C3)cc1	–	–	–	–	–	–	–	–	–	–	–	–	–	22 nM	–	–	–	–	–	–
CCNC(=O)Nc1ccc(-c2nc3c(c(N4CCOC[C@@H]4C)n2)CCN(c2nc(C)ns2)C3)cc1	0.72 L/kg	32%	Not Active	Not Active	Not Active	31.8 min	2.5 µM·h	Not Active	Not Active	58 mL/min/kg	22 mL/min/kg	19 mL/min/kg	29 mL/min/kg	8.7 nM	0.04	0.03	0.02	–	230 nM	69 nM

Now from value to compound, other results behind:

Vd [1]	bioavailability [2]	inhibition (INH) [4]	inhibition (INH) [5]	inhibition (INH) [6]	half-life [7]	AUC [8]	inhibition (INH) [9]	inhibition (INH) [10]	CLhep predicted [11]	clearance [12]	CLhep predicted [14]	CLhep predicted [15]	IC50 [16]	fraction unbound [17]	fraction unbound [18]	fraction unbound [19]	Ratio Ki [20]	Compound	IC50 [3]	IC50 [13]
2.4 L/kg	62%	–	–	–	102 min	2.9 µM·h	–	–	71 mL/min/kg	38 mL/min/kg	16 mL/min/kg	44 mL/min/kg	–	0.03	0.02	0.03	–	CCNC(=O)Nc1ccc(-c2nc3c(c(N4CCOC[C@@H]4C)n2)CN(c2ncccn2)CC3)cc1	–	–
–	–	–	–	–	–	–	–	–	–	–	–	–	37 nM	–	–	–	–	CCNC(=O)Nc1ccc(-c2nc3c(c(N4CCOCC4)n2)CCN(C(=O)OC)C3)cc1	220 nM	–
–	–	–	–	–	–	–	–	–	–	–	–	–	43 nM	–	–	–	–	CCNC(=O)Nc1ccc(-c2nc3c(c(N4CCOCC4)n2)CCN(S(C)(=O)=O)C3)cc1	430 nM	–
–	–	–	–	–	–	–	–	–	–	–	–	–	–	–	–	–	20	CCNC(=O)Nc1ccc(-c2nc(N3CCOCC3)c3sc(C(C)(C)O)cc3n2)cc1	–	–
